From ChEMBL document CHEMBL1134771, “Synthesis and antimalarial activity of novel medium-sized 1,2,4,5-tetraoxacycloalkanes” (J Med Chem, 2001)

Legend:
Mus musculus [1] = assay: in vivo antimalarial activity against Plasmodium berghei infected mice (Mus musculus) on oral administration; type: functional
Summary of the method: (§1)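 Mice infected with P. berghei NK 65. Compounds were prepared in olive oil at various concentrations and given orally to groups of five mice once daily on days 0–3, starting on the day of infection. Parasitemia was read on day 4, and ED50/ED90 were derived by the earlier protocol.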

Mus musculus [2] = assay: In vivo antimalarial activity against Plasmodium berghei infected mice (Mus musculus) on oral administration; type: functional; summary of the method: as §1
[3] = Mean of EC50 value for FM3A cells/ mean of EC50 value for Plasmodium falciparum; type: functional
Summary of the method: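 Selectivity is the mean EC50 against FM3A mouse mammary tumor cells divided by the mean EC50 against P. falciparum FCR-3.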

FM3A = assay: in vitro cytotoxicity against mouse mammary tumor in cell culture.; type: functional, cell-based
Summary of the method: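 Mouse mammary tumor FM3A cells in culture, used as a mammalian cytotoxicity control; EC50 determined.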

Plasmodium falciparum = assay: In vitro antimalarial activity for Plasmodium falciparum; type: functional, organism-based
Summary of the method: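 Chloroquine-sensitive P. falciparum FCR-3 strain cultured in vitro; EC50 determined.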

Mus musculus [4] = assay: in vivo antimalarial activity against Plasmodium berghei infected mice (Mus musculus) on intraperitoneal administration; type: functional; details: ip
Summary of the method: as §1, with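 “injected intraperitoneally into” for “given orally to”, “measured” for “read”, “calculated” for “derived”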

Row | SMILES | ED90 (Mus musculus [1]) | ED50 (Mus musculus [2]) | Selectivity [3] | EC50 (FM3A) | EC50 (Plasmodium falciparum) | ED50 (Mus musculus [4]) | ED90 (Mus musculus [4])
1 | CC(C)(C)C1CCC2(CC1)OOCCCOO2 | 84 mg/kg | 52 mg/kg | 10000 | 30000 nM | 3 nM | 15 mg/kg | 30 mg/kg
2 | C1CCCCCC2(CCCCC1)OOCCCOO2 | 40 mg/kg | 20 mg/kg | 320 | 8000 nM | 25 nM | 12 mg/kg | 20 mg/kg
3 | C1CCCCCC2(CCCCC1)OOCCCCCCCCOO2 | – | – | 17 | 29000 nM | 1700 nM | – | –
4 | C1CCCCCC2(CCCCC1)OOCCCCOO2 | – | – | 170 | 17000 nM | 100 nM | 48 mg/kg | 65 mg/kg
5 | C1CCCCCC2(CCCCC1)OOCCCCCCOO2 | – | – | 1600 | 16000 nM | 10 nM | 160 mg/kg | > 200 mg/kg
6 | CCCCCCC1(CCCCCC)OOCCCOO1 | – | – | 95 | 19000 nM | 200 nM | 60 mg/kg | 91 mg/kg
7 | C1CCCCCC2(CCCCC1)OOCCCCCOO2 | – | – | 43 | 12000 nM | 280 nM | – | –
8 | C1COOC2(OOC1)C1CC3CC(C1)CC2C3 | – | – | 1160 | 58000 nM | 50 nM | 100 mg/kg | –
9 | CCCCCC1(CCCCC)OOCCCOO1 | – | – | 110 | 34000 nM | 310 nM | 30 mg/kg | 58 mg/kg
10 | C[C@@H]1CC[C@H]2[C@@H](C)C(=O)O[C@@H]3O[C@@]4(C)CC[C@@H]1[C@]32OO4 [ARTEMISININ] | 89 mg/kg | 13 mg/kg | 1000 | – | 10 nM | 5 mg/kg | 32 mg/kg
